Compound activity: PubChem, several laboratories
An excerpt weighted towards active compounds, which were near 3% of everything screened.
ABHD5-PLIN5 inh: ABHD5-PLIN5 protein interaction inhibition; AID 602281; Split G. princeps luciferase complementation, luminescence, 4 h; Q00G26+Q8WTS1; hit rate 0.78% among 360,000; inhibition, % at 4 µM;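 active means inhibition above the mean inhibition across every tested compound plus 3 SD, cut at about 22% in these data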;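 further: 0% = DMSO only wells and the 100% control is not disclosed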
MC4R ag barr: activates human MC4R beta-arrestin recruitment; P32245; U2OS MC4R beta-arrestin complementation, luminescence; percent of melanotan II response, DMSO zero; activation, % at 8.9 µM; hit rate 0.98% among 360,000; AID 540308;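 active means activation above a per-plate cutoff, the mean activation of sample wells on that plate plus 3 SD, cut at about 8% in these data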
Target sequence (P32245 whole entry, looked up): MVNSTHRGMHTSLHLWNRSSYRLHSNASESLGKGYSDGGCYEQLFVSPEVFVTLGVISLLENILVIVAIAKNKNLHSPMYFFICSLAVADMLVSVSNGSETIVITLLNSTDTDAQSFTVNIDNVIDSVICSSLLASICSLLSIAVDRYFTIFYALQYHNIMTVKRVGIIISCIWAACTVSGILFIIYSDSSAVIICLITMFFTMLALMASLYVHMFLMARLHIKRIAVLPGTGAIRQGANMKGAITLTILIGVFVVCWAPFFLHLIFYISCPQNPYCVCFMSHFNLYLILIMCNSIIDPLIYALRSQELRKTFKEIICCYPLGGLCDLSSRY
PfGluPho inh: PfG6PD (Plasmodium falciparum) enzyme inhibition; PfGluPho enzyme, NADPH resazurin-diaphorase fluorescence; inhibition, % at 20 µM; hit rate 0.78% among 350,000; AID 504690;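 active means inhibition reaching at least a set limit at 20 µM in the primary screen, cut at about 59% in these data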;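 further: 0% = DMSO wells with substrate and 100% = DMSO wells lacking glucose-6-phosphate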
Beta2AR agonist: human beta-2 adrenergic receptor agonism by FAP | P07550 | hit rate 0.43% among 340,000 | AID 504454 | response, % (test concentration not listed) | Am2.2-beta2AR cells, FAP receptor internalization, flow cytometry;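 active means response above a set limit, near 3 SD of response in nonfluorescent compounds, cut at about 42% in these data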
MC4R antag cAMP: antagonists of human melanocortin 4 receptor (MC4R); P32245; MC4R-expressing cells, MTII-stimulated cAMP, LANCE TR-FRET; inhibition, % at 6.5 µM; hit rate 0.48% among 360,000; AID 540295;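 active means inhibition above its plate's cutoff, the mean of tested wells on that plate plus 3 SD, cut at about 29% in these data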;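 further: 0% = Melanotan II alone and 100% = Melanotan II plus saturating MCL0020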
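Material: human MC4R-expressing U2OS cells. Probe or stimulus: Melanotan II challenge. Dosing: 6.5 µM single dose. Times: 30-min compound, 1-h challenge, 1-h detection, room temperature. Technique: TR-FRET with Eu-cAMP and labeled anti-cAMP, 671 nm. Replication: singlicate.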
B2AR ag CP1: activates human beta-2 adrenergic receptor | Am2.2-beta2AR cells, FAP surface receptor, flow cytometry; hits give low values | shares compounds with Beta2AR agonist | AID 540358 | hit rate 25% among 1,100 | percent response (surface receptor), % at 10 µM;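 active means surface receptor percent response at or below 58%, roughly 3 SD from nonfluorescent compounds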
FAP fluor counter: fluorescence artifact in beta-2AR agonist FAP counterscreen. 1,100 tested, under 10 active. Am2.2 cells, FAP fluorogen flow cytometry; hits give low values. shares compounds with Beta2AR agonist. calls only at 10 µM. AID 588765;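 active means percent response below a set limit in fluorescence channel 1 and below 50% in channel 8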
Starred values were filed as active, the others as inactive; i = inactive; . = no result shown; ! = a repeat was not active.

SMILES	ABHD5-PLIN5 inh	MC4R ag barr	PfGluPho inh	Beta2AR agonist	MC4R antag cAMP	B2AR ag CP1	FAP fluor counter
Cc1[nH]nc2nc(SCC(=O)NCCC3=CCCCC3)n(-c3ccc(Br)cc3)c(=N)c12	-10.5	48.9*	3.7	16.4	17.8	.	.
COc1cccc(NC2c3ccccc3C(=O)N2Cc2ccco2)c1 (centres undefined)	2.5	0.1	16.5	68.7*	12.0	103.6	i
O=C(Nc1ccccc1)c1ccccc1CCc1ccccc1	-3.9	4.3	1.7	31.8	10.2	45.7*	i
CCOC(=O)CSCC(=O)N1CCC(Cc2ccccc2)CC1	-0.1	0.1	10.4	65.6*	2.4	90.3	i
O=C(Nc1cccc(-c2nc3ccccc3s2)c1)c1cccs1	3.9	-2.6	21.1	51.6*	8.2	45.6*	i
O=C(OCc1cn([C@H]2CN(C(=O)c3cccs3)[C@@H](c3ccc(Cl)cc3)C[C@@H]2O)nn1)c1ccccc1	-5.3	-0.2	4.8	.	0.6	.	.
CCOC(=O)Cn1nnnc1CN(Cc1ccc(OC)cc1)Cc1cc2cc(CC)ccc2[nH]c1=O	-10.8	-1.1	5.3	85.9*	5.3	102.7	i
COc1ccc2cc(C(=O)C3CCCN(C(=O)C4=NN(C)C(=O)CC4)C3)ccc2c1 (centres undefined)	-6.1	-2.1	10.1	3.8	4.6	.	.
COc1ccc(C2Nc3cccc(O)c3C(=O)N2Cc2ccccc2)cc1COc1ccc(NC(C)=O)cc1 (centres undefined)	13.9	-1.0	.	.	10.5	.	.
COC(=O)c1cc([N+](=O)[O-])c(-n2cncn2)c([N+](=O)[O-])c1	5.9	-3.7	4.4	50.2*	7.9	33.6*	i
O=C(Cn1cc(C(F)(F)F)cc(Cl)c1=O)Nc1cccc(S(=O)(=O)N2CCCCC2)c1	-6.2	-1.1	3.5	-5.8	4.9	.	.
COc1ccc(S(=O)(=O)N(CCc2ccccc2)CC(=O)O)cc1	-1.3	0.1	-30.4	51.2*	-4.0	101.8	i
O=[N+]([O-])c1ccc(Sc2nc3ccccc3o2)c([N+](=O)[O-])c1	15.9	-4.2	19.4	73.8*	16.7	71.0	i
COc1ccc2cc(CN(Cc3ccco3)Cc3nnnn3C3CCCCC3)c(=O)[nH]c2c1	-2.0	7.6	11.0	-11.2	-2.3	.	.
CCOC(=O)CSC1=C(C#N)C(c2ccc(C)o2)CC(=O)N1 (centres undefined)	3.3	0.0	-0.6	52.1*	-26.1	73.2	i
CCn1c(SCC(=O)N2CCCC2)nnc1-c1ccc(N)cc1	-3.0	1.3	29.5	86.0*	3.5	6.8*	i
COc1cc(/C=C2/C(=N)N3C=CSC3=NC2=O)ccc1OCCOc1ccc(NC(C)=O)cc1	1.9	0.6	-7.4	-9.7	7.3	.	.
COc1cc(NC(=O)c2cc(Cl)ccc2Cl)ccc1-c1cc2ccccc2oc1=O	-8.6	13.8*	-12.8	5.1	-2.1	.	.
O=C(N/N=C/c1ccccc1OC(=O)c1ccc2c(c1)OCO2)c1cccc(F)c1	-3.3	0.1	-20.6	-3.6	18.3	.	.
CC(=O)c1c(C)[nH]c(C(=O)COC(=O)COc2ccccc2F)c1C	-5.9	0.3	-11.2	-1.4	11.7	.	.
Cc1ccc(S(=O)(=O)N2CCN(C(=O)/C=C/c3ccco3)CC2)cc1	1.2	-0.1	-0.7	-6.6	5.5	.	.
COC(=O)C1=CN(c2ccc(Oc3ccccc3)cc2)C(N)=C(C#N)C1c1ccc(-c2ccccc2)cc1 (centres undefined)	6.0	.	.	.	.	.	.
Cc1cccc(-n2ccnc2SCC(=O)N2CCCc3ccccc32)c1C	4.2	0.0	5.1	-5.5	8.8	.	.
